H9c2 TAG inh = reduces triacylglycerol accumulation in H9c2 cells; Nile Red lipid (TAG) fluorescence; cells loaded with 200 µM oleic acid; inhibition, % at 12.5 µM; 0.66% of 230,000 active;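 active = pattern-corrected inhibition of lipid staining of at least 50% with the nuclear-stain viability signal not falling by more than 50%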;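 note: 0% = DMSO wells and 100% = triacsin C control wells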
GRK2 inh = human GRK2 inhibition via aptamer displacement | bead flow cytometry, FAM-aptamer displacement from GRK2 | inhibition of aptamer binding, % at 10 µM | 0.59% of 330,000 active | AID 488847;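 active = inhibition of aptamer binding above 40%, roughly 3 SD of noise, on plates passing a quality check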;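 note: median bead fluorescence of bound FAM aptamer so fluorescent compounds give negative values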
B2AR ag = agonists of human beta-2 adrenergic receptor inducing internalization; Am2.2-beta2AR cells, FAP receptor internalization, flow cytometry; 0.43% of 340,000 active; P07550; response, % (test concentration not listed);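 active = response above a set limit, near 3 SD of response in nonfluorescent compounds, cut at about 42% in these data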
Arrestin-AP2 inh = human beta-arrestin and AP2 interaction inhibition; 0.31% of 340,000 active; inhibition, % at 10 µM; FITC-arrestin peptide / GST-AP2 beads, flow cytometry; AP2 beta2 appendage carries R879A mutation;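 active = inhibition above a set limit, near 3 SD of compounds lacking own fluorescence, cut at about 54% in these data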;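 note: plate controls were DMSO wells for no effect and 5 µM unlabelled arrestin peptide for full effect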
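System: GST-AP2 R879A glutathione beads; medium: PBS, Tween 20 0.05%, BSA 0.1%; reagent: fluorescein-tagged arrestin peptide at 50 nM final; schedule: pre-incubation 12 min, peptide binding 1 h, room temperature; detection: flow cytometry, FL1 (488/535 nm); read-out: inhibition as reduced fluorescein signal on beads, percent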
Lipid droplet = modulators of hepatic lipid droplet formation; 0.4% of 240,000 active; inhibition, % at 6.5 µM; AID 1656; AML12 mouse hepatocytes, oleate lipid droplets, BODIPY imaging;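 active = lipid droplet intensity inhibited by at least 50%, with more than 500 cells counted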
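Material – AML12 mouse liver cells · Also added – oleate loading, 100 µM · Compound dosing – 6.5 µM single-point dosing · Times – overnight treatment with compound plus oleate · Measured by – fluorescence imaging, 20x objective, two fields per well · Read-out – percent inhibition of filter-corrected integrated lipid droplet intensity per well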
NTR1 agonist = activates human neurotensin receptor 1 | activation, % at 20 µM | NTR1-U2OS beta-arrestin-GFP spot imaging, agonist mode | 0.17% of 330,000 active;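 active = activation at or above 40% of the spot to cytoplasm intensity ratio, with at least 20 cells analyzed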;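 note: 0% = DMSO without peptide and 100% = 100 nM NTR1 peptide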
Target sequence (P30989 whole entry, looked up): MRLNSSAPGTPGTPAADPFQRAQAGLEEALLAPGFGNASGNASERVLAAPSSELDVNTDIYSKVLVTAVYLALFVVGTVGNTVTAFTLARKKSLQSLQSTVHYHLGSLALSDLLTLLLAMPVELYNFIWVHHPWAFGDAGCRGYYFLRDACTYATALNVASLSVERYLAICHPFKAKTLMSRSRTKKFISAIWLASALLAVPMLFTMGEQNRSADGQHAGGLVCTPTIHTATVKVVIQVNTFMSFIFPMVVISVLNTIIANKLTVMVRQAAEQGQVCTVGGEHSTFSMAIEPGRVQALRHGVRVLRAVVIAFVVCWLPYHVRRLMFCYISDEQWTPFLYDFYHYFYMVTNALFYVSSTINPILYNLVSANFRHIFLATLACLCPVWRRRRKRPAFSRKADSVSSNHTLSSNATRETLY
* hit, by the source's call; ? = inconclusive; . = no result shown. Hits are enriched below; roughly 2% of the tested compounds scored in any of these assays.

SMILES | H9c2 TAG inh | GRK2 inh | B2AR ag | Arrestin-AP2 inh | Lipid droplet | NTR1 agonist
COC1C(CO)OC(n2c3c(Cl)cccc3c3c4c(c5c6cccc(Cl)c6[nH]c5c32)C(=O)NC4=O)C(O)C1O (configuration not stated) | 72.5* | . | 5.7 | -11.2 | . | .
Cc1cc(-c2nnc(CSc3nnc(NC(=O)c4ccc(C(C)(C)C)cc4)s3)o2)ccc1[N+](=O)[O-] | 14.6 | 0.0 | 2.4 | -1.3 | 22.3 | 1.6
O=C(Nc1nc(-c2ccccn2)cs1)c1ccccc1-n1cnnn1 | 50.7* | 2.0 | -8.0 | -5.4 | -13.0 | 1.2
CCOc1cc(/C=N/NC(N)=S)cc(Br)c1OCc1ccccc1C | -7.7 | 0.0 | 11.5 | -7.5 | 9.8 | 42.1*
CN(CC(=O)Nc1c(Cl)cccc1Cl)C(=O)C1CC(=O)N(Cc2ccccc2)C1 (configuration not stated) | -8.6 | 0.0 | -2.9 | 30.5 | . | -0.4
COc1ccccc1C(=O)NC(=Nc1nc2ccccc2o1)NC(=O)c1ccccc1OC | 6.3 | 20.0 | -4.7 | 2.7 | -0.1 | 40.5*
Cc1ccc(-c2nn(-c3ccccc3)cc2C2CC(c3cccs3)=NN2C(=O)CCCC(=O)O)cc1 (configuration not stated) | 1.4 | 0.0 | 69.1* | 0.9 | -2.6 | 3.9
C=C1c2cc3c(cc2NC(=S)N1Cc1ccccc1)OCO3 | -10.0 | . | 1.3 | 32.1 | 4.2 | 1.6
CCCCn1c(N)c(N(CCC(C)C)C(=O)COC(=O)/C=C/c2ccc(F)cc2)c(=O)[nH]c1=O | -7.5 | 0.0 | 6.8 | 10.0 | . | 3.4
S=c1sc2c(Cl)ncnc2n1-c1ccccc1 | 12.6 | . | 103.5* | 29.1 | -2.6 | .
COc1cc(/C=C2\SC(=O)N(CCNC(=O)c3c(C)noc3C)C2=O)cc(OC)c1OC | -20.3 | 1.0 | 19.9 | 7.4 | . | 2.6
CCN(CCCNC(=O)CN1C(=O)COc2ccccc21)c1ccccc1 | . | 2.0 | -8.4 | 20.5 | -7.0 | -0.5
COc1ccc(-c2nc(-n3c(C)c(C(C)=O)c(C(C)=O)c3C)sc2C)cc1 | -12.7 | 78.0* | 3.4 | 4.7 | . | 2.9
CC1CC2OC2CC1COC(=O)C1CC2OC2CC1C (configuration not stated) | 11.0 | . | 1.9 | 37.3 | . | .
COc1ccc2[nH]c(=O)cc(C(=O)O)c2c1 | -12.5 | 11.0 | -1.5 | 21.5 | -3.4 | 2.1
COc1ccc(NC(=O)/C(C#N)=C/c2ccc(Br)o2)cc1 | . | 67.0* | -1.8 | 28.4 | 4.8 | 3.1
CC12CCC(=O)C=C1CCC1C2C(=O)CC2(C)C1CC[C@]2(O)C(=O)CO (some centres not stated) | . | 0.0 | -3.5 | -12.5 | 4.5 | -0.4
CCOC(=O)C1=C(Cc2ccc(OC)cc2)C(=O)c2ccccc2C1=O | . | . | -77.5 | 54.9* | 2.0 | .
COc1ccc(CNCCC(c2ccccc2)c2ccc(OC(C)C)cc2)cc1OC (configuration not stated) | . | 0.0 | 34.6 | 8.5 | -8.5 | 8.1
Cc1ccc(NC2=Nc3ccccc3N3C2=Nc2c(c(C)nn2-c2ccccc2)C3c2ccc(O)c(O)c2)cc1 (configuration not stated) | 109.5* | . | -0.2 | 6.7 | . | .
CC(=O)n1cc(N(C(=O)CCl)c2ccc(Cl)cc2)c2ccccc21 | 67.0* | 3.0 | 45.8* | -0.6 | 4.1 | 28.3
O=C(c1ccc(-n2ccnc2)cc1)N1CCCC(CO)(Cc2cccc(Cl)c2)C1 (configuration not stated) | . | 8.0 | -2.5 | 18.0 | -3.4 | 0.2
Nc1ccc2c(c1)C(=O)C(=O)c1ccccc1-2 | 112.8 | 26.0 | 80.5* | 25.0 | -8.5 | -0.8
COc1ccccc1CN(C)C(=O)c1ccc(S(=O)(=O)NCc2ccco2)cc1 | -6.5 | 44.0* | -6.6 | 0.3 | . | -3.7
COc1cc(C(=O)NC2CCN(C)CC2)ccc1Nc1ncc2c(n1)N(Cc1ccccc1)CCC(=O)N2C | 87.4* | . | 21.3 | 19.0 | . | .
SMILES | H9c2 TAG inh | GRK2 inh | B2AR ag | Arrestin-AP2 inh | Lipid droplet | NTR1 agonist
CC(C)(C)OC(=O)N1CCCC1C(=O)NCCc1ccccc1 (configuration not stated) | -3.0 | 1.0 | 54.6* | -19.1 | . | -0.6
O=C(Nc1ccccc1F)c1cc(S(=O)(=O)N2CCOCC2)cs1 | 3.2 | 0.0 | 2.1 | 5.6 | 5.5 | -0.4
CC(C)(C)C1CCc2c(C(=O)N/N=C/c3cccs3)csc2C1 (configuration not stated) | . | 0.0 | 94.3* | 0.3 | . | 4.5
COC(=O)CCS(=O)(=O)c1nc(-c2ccccc2)cc(C(F)(F)F)n1 | . | 0.0 | 97.0* | 8.4 | 3.3 | 23.0
O=C(COC(=O)CNC(=O)c1ccccc1F)NC1CC1 | 7.3 | 0.0 | 6.9 | 3.1 | . | 3.3
CC(C)[C@H](NS(=O)(=O)c1ccccc1)C(=O)OCC(=O)Nc1cccc(S(N)(=O)=O)c1 | -18.9 | 71.0* | -5.5 | -1.7 | . | 1.5
Cc1cccn2c(=O)c3cc(C(=O)NCCc4ccccc4)c(=N)n(Cc4ccco4)c3nc12 | . | 0.0 | -0.3 | 5.5 | 2.2 | 57.1*
CCOc1cc(NC(=S)NCC2CCCO2)c(OCC)cc1NC(=O)c1cccc(C)c1 (configuration not stated) | 42.1 | 4.0 | 46.8* | 9.9 | . | 5.7
COc1ccc2c(c1)c(/C=N/Nc1nc3ccccc3[nH]1)c(C)n2C | 50.4* | 0.0 | 14.1 | 1.4 | ? | 17.8
Cc1ccc(NCC(=O)N/N=C\c2ccc[nH]2)cc1 | 0.6 | 0.0 | -1.2 | -17.1 | -14.6 | 0.5
COc1ccc2sc(-c3ccc(SC)cc3)c(-c3ccc(O)cc3)c2c1 | . | 1.0 | 53.0* | 18.0 | . | 25.2
COc1ccccc1N(C(=O)CCl)c1cn(C(C)=O)c2ccccc12 | 73.7* | 5.0 | 29.1 | 35.3 | -1.3 | 6.3
COC(=O)C1=C(C)N(Cc2ccccc2)C(=NCc2ccccc2)N[C@H]1c1cccc(F)c1 | 91.8* | 0.0 | 28.3 | 21.3 | -3.2 | 17.6
O=c1cc(-c2ccc(Cl)cc2)oc(=O)[nH]1 | 1.9 | 5.0 | 5.3 | 1.8 | 2.9 | 4.0
Cc1ccc(-c2csc3nc4c5ccccc5c(NCCCN(C)C)nn4c(=O)c23)cc1 | 59.3* | 0.0 | 24.6 | -18.7 | 3.8 | 7.8
CCCCOc1ccc(/C=C/C(=O)OCC(=O)N2CC(=O)Nc3ccccc32)cc1OCC | . | 0.0 | 44.4* | -1.7 | -6.4 | 7.3
C[C@]12C(=O)N(c3ccc(Cl)cc3)C(=O)N1[C@@H]1c3ccccc3OC[C@@H]1[C@H]2c1ccccc1 | -5.8 | 1.0 | 4.7 | 4.5 | . | 1.7
CNC[C@H](Cc1ccccc1)NC[C@@H](Cc1cccc2ccccc12)NCCc1ccc(C)cc1 | 138.1* | 0.0 | 98.1* | 2.1 | 18.4 | 22.9
CC(=O)NCCC1CCN(C(=O)C2CCC(=O)N(C3CCCC3)C2)CC1 (configuration not stated) | . | 0.0 | -2.8 | -27.0 | 13.1 | -0.7
CCOC(=O)C1CCN(C(=O)c2ccccc2NC(=O)c2ccc(Cl)cc2)CC1 | . | 1.0 | 5.9 | 33.5 | -18.4 | -0.2
O=C1c2ccc3c4c(ccc(c24)C(=O)N1c1cccc(O)c1)CC3 | 1.2 | 0.0 | -0.4 | 1.6 | -20.6 | -0.3
O=C(Nc1ccccc1)c1cc(S(=O)(=O)NCc2ccncc2)ccc1Cl | -13.2 | 2.0 | -5.7 | -5.3 | -21.7 | 0.1
CCOC(=O)C1CCN(S(=O)(=O)c2c[nH]c(=O)[nH]c2=O)CC1 | -5.3 | 1.0 | -0.5 | 12.3 | . | -0.7
COc1ccc(Cl)cc1NC(=O)c1ccco1 | -19.6 | 0.0 | 3.6 | 5.4 | -1.4 | -1.6

Screening results deposited in PubChem by several laboratories.
